The text below walks through data of ChEMBL document CHEMBL1156545, “Unusual C25 steroid isomers with bicyclo[4.4.1]A/B rings from a volcano ash-derived fungus Penicillium citrinum” (J Nat Prod, 2008).

Activity calls are given as the source filed them. The calls are words filed in the database; no cut-off is given here.

The test system of one test is CHO. The experiment in a line: Induction of cAMP generation in wild-type CHO cells at 10 uM. Type of test: functional, cell-based. The conditions noted are these: Cricetulus griseus. In short, it runs like this:
(§1)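 Test compounds at 10 µM applied to CHO cells transfected with GPR12 and, in parallel, to untransfected wild-type CHO cells, which serve as the receptor-free comparison. The read-out is cAMP production in each cell line. The assay follows literature cAMP methods.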

Test [1] concerns the target T1, G-protein coupled receptor 12 (Homo sapiens) (UniProt P47775).
T1 sequence (whole entry): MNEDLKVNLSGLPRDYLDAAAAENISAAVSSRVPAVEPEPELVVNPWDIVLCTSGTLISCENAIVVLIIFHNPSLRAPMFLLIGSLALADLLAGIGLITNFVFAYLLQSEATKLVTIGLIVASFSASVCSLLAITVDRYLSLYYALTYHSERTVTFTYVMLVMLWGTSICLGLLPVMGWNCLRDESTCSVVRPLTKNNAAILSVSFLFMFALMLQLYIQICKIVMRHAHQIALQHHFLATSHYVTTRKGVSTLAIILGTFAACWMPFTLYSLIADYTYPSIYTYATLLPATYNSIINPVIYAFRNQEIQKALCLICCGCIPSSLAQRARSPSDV
The experiment in a line: Activity at GPR12 expressed in CHO cells assessed as induction of cAMP production at 10 uM. Type of test: functional, cell-based. The gist of the method:
as §1
Background: Cyclic AMP is a second messenger, typically raised through Gs and lowered through Gi signalling.

As to `C[C@H](O)/C=C/[C@](C)(O)[C@H]1CC[C@H]2C3=CC(=O)[C@H]4CC(=CC[C@H](O)C4)[C@H]3CC[C@@]21C`, the outcome in the test on CHO was inactive. The result in test [1] was Active.

Turning to `C[C@@H](O)/C=C/[C@](C)(O)[C@H]1CC[C@H]2C3=CC(=O)[C@H]4CC(=CC[C@H](O)C4)[C@H]3CC[C@@]21C`, in the test on CHO, the outcome was inactive. The result in test [1] was Active.

Regarding `C/C(=C\[C@@H](O)[C@H](C)O)[C@H]1CC[C@H]2C3=CC(=O)[C@H]4CC(=CC[C@H](O)C4)[C@H]3CC[C@]12C`, in the test on CHO, the result was inactive. Moreover, the result in test [1] was Active.

For the compound `C/C(=C\[C@H](O)[C@H](C)O)[C@H]1CC[C@H]2C3=CC(=O)[C@H]4CC(=CC[C@H](O)C4)[C@H]3CC[C@]12C`, in the test on CHO, the outcome was inactive. Moreover, the outcome in test [1] was Active.

Turning to `CO[C@H](/C=C(\C)[C@H]1CC[C@H]2C3=CC(=O)[C@H]4CC(=CC[C@H](O)C4)[C@H]3CC[C@]12C)[C@@H](C)O`, the outcome with CHO was inactive. Also, the result in test [1] was Active.
